From PMC6314015 (Bioorganic & medicinal chemistry, 2018)
Entries after “also recorded” stand apart in the source; their conditions may differ.

Columns and labels:
[1] = 1H NMR characterization of hydrolytic stability in D2O; format: physicochemical
How it was run: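 Prochelator stocks (10 mM in DMSO-d6) diluted to 500 μM in D2O with 5% DMSO-d6, or to 200 μM with 2% DMSO-d6 for one analog. Solutions equilibrated 1 h before 1H NMR. Intact prochelator and isoniazid fraction estimated by integrating the hydrazone-compound aromatic peak against the corresponding isoniazid peak.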

[2] = UV-Vis spectrophotometry of hydrolysis equilibrium in PBS pH 7.4; format: physicochemical; conditions: for hydrolysis equilibrium constant K: PBS pH 7.4, equilibrated mixtures at various concentrations; for fold improved hydrolytic stability compared to BSIH: from K values
How it was run: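 DMSO stocks were diluted into PBS pH 7.4 (100 μM). Spectra were recorded in 1-cm quartz cuvettes every 1 min over 30 min; 100 μM isoniazid + 100 μM aldehyde fragment served as reference. For K, equilibrated solutions at several initial concentrations were read at 263 and 321 nm, and component concentrations were solved from fitted extinction coefficients. K = [INH][FBA]/[prochelator], averaged across concentrations.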

ARPE-19 cells [3] = assay: Cytoprotection against H2O2-induced oxidative damage; format: cell-based, human
How it was run: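 ARPE-19 cells were grown to confluence (DMEM/F12 1:1, 10% FBS, 37 °C, 5% CO2) and washed with MEM. Cells were pretreated 5 h with prochelators or chelators in MEM, then given 200 μM H2O2 (final) and incubated 19 h more. Viability read by CellTiter-Blue, as % of MEM-only control; H2O2-only as negative control; triplicate, SD.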

H9c2 cardiomyoblasts = conditions: after 72 h; cited from earlier work
[4] = test system: ARPE-19 retinal pigment epithelial cells; assay: Inherent cytotoxicity, CellTiter-Blue viability; format: cell-based, human; conditions: 72 h incubation, up to 100 μM
How it was run: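 Confluent ARPE-19 cells (DMEM/F12 1:1 with 10% FBS, 37 °C, 5% CO2) were washed three times with MEM. Cells were exposed to prochelators at 5–100 μM final in MEM with up to 1% DMSO for 72 h. Viability measured by CellTiter-Blue; triplicate runs, standard deviation.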

ARPE-19 cells [5] = assay: Cytoprotection against paraquat-induced oxidative damage; format: cell-based, human; conditions: 10 mM paraquat, 48 h; for cytoprotection against paraquat damage: prochelators; for cytoprotection against paraquat-induced cell death: chelators, Figure S5
[6] = comparable solutions (500 μM); cited from earlier work
[7] = same concentration (500 μM); cited from earlier work
[8] = cited from earlier work
[9] = pH 7.4, total ligand 10 µM, iron 1 µM; cited from earlier work
[10] = format: binding; conditions: for calcein fluorescence upon addition of chelator: 4 μM chelator (2 equivalents), 2 μM calcein-Fe^3+, PBS pH 7.4
How it was run: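 Fe3+-calcein formed by equilibrating 4 μM ferric ammonium citrate with 4 μM calcein in PBS for 4 h. Compounds were freshly made at 100 μM in PBS pH 7.4; for activation, 100 μM prochelator was incubated with 5 mM H2O2 for 12 h. 2 μM Fe3+-calcein plus 4 μM compound or mixture, 2 h, 25 °C; fluorescence at 485/535 nm. Triplicate wells averaged; calcein-only wells = 100%.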

[11] = cited from earlier work; remark: listed apart in the source
[12] = Solubility in aqueous buffers; format: physicochemical; conditions: aqueous buffer
[13] = prochelators, 5 h pre-incubation, 200 μM H2O2, viability after 19 h

COc1ccc(/C=N/NC(=O)c2ccncc2)cc1B1OC(C)(C)C(C)(C)O1 [(m-OMe)BIIH, (E)-N’-(4-methoxy-3-(4,4,5,5-tetramethyl-1,3,2-dioxaborolan-2-yl)benzylidene)isonicotinohydrazide]
hydrolysis products by 1H NMR upon dilution in D2O ([1]; 500 μM in D2O, 5% DMSO-d6): no additional peaks corresponding to potential hydrolysis products were observed | UV-Vis spectrum over time in PBS buffer ([2]; PBS buffer, Figure S3): remains unchanged over time | cytoprotection from peroxide damage (ARPE-19 cells [3]; [13]): lack of cytoprotection

C/C(=N\NC(=O)c1ccncc1)c1ccccc1OCc1ccc(B2OC(C)(C)C(C)(C)O2)cc1 [BHAPI]
TC50 (H9c2 cardiomyoblasts): 37.1 ± 7.7 µM

CC1(C)OB(c2ccccc2/C=N/NC(=O)c2ccncc2)OC1(C)C [BSIH, (E)-N’-(2-(4,4,5,5-tetramethyl-1,3,2-dioxaborolan-2-yl)benzylidene)isonicotinohydrazide]
cytotoxicity [4]: non-toxic | cytoprotection against paraquat damage (ARPE-19 cells [5]): failed to protect cells from paraquat damage; also recorded: lack of cytoprotection | intact prochelator at equilibrium [6]: 80% | SIH generated from peroxide activation [7]: 51% | stability in plasma ([8]; 10 h incubation in plasma): little degradation

CNC(=S)N/N=C/c1ccccc1B1OC(C)(C)C(C)(C)O1 [BSMTH, (E)-N-methyl-2-(2-(4,4,5,5-tetramethyl-1,3,2-dioxaborolan-2-yl)benzylidene)hydrazine-1-carbothioamide]
cytoprotection from peroxide damage (ARPE-19 cells [3]; [13]): lack of cytoprotection; also recorded: ineffective | cytoprotection against paraquat damage (ARPE-19 cells [5]): lack of cytoprotection

O=C(O)CN(CC(=O)O)Cc1cc2c(cc1O)Oc1cc(O)c(CN(CC(=O)O)CC(=O)O)cc1C21OC(=O)c2ccccc21 [Calcein]
pFe [9]: 20.3

COc1ccc(O)c(/C=N/NC(=O)c2ccncc2)c1 [(p-OMe)SIH, (E)-N’-(2-hydroxy-5-methoxybenzylidene)isonicotinohydrazide]
calcein fluorescence upon addition of chelator [10]: more than 90% | cytoprotection against paraquat-induced cell death (ARPE-19 cells [5]): ~ 40%

CNC(=S)N/N=C/c1ccccc1O [SMTH, (E)-2-(2-hydroxybenzylidene)-N-methylhydrazine-1-carbothioamide]
calcein fluorescence upon addition of chelator [10]: no effect on the quenched signal | cytoprotection from peroxide damage (ARPE-19 cells [3]; chelators, H2O2-stressed cells, Figure S4): no protective effect | cytoprotection against paraquat-induced cell death (ARPE-19 cells [5]): failed to protect cells

O=C(N/N=C/c1ccccc1O)c1ccncc1 [SIH, (E)-N’-(2-hydroxybenzylidene)isonicotinohydrazide]
cytoprotection against paraquat-induced cell death (ARPE-19 cells [5]): ~ 40% | stability in buffer ([8]; buffer at pH 7.4): remains intact | stability in cell culture media and plasma ([8]; cell culture media and plasma): degrades within hours

COc1ccc(B2OC(C)(C)C(C)(C)O2)c(/C=N/NC(=O)c2ccncc2)c1 [(p-OMe)BSIH, (E)-N’-(5-methoxy-2-(4,4,5,5-tetramethyl-1,3,2-dioxaborolan-2-yl)benzylidene)isonicotinohydrazide]
INH at equilibrium ([1]; 500 μM in D2O, 5% DMSO-d6, 1 h equilibration): 15% | hydrolysis equilibrium constant K [2]: (1.1 ± 0.1) × 10^−5 M | fold improved hydrolytic stability compared to BSIH [2]: 1.3 fold | concentration effective for cytoprotection (ARPE-19 cells [3]; [13]): 25 µM | increase in H2O2-dependent conversion rate relative to the m-Cl compound [11]: ~5 fold

COc1ccc(/C=N/NC(=O)c2cccnc2)c(O)c1 [(m-OMe)SNH, (E)-N’-(2-hydroxy-4-methoxybenzylidene)nicotinohydrazide]
calcein fluorescence upon addition of chelator [10]: more than 90% | solubility [12]: ≥ 300 µM

Oc1ccccc1/C=N/NC(=S)Nc1ccccc1 [SPTH, (E)-2-(2-hydroxybenzylidene)-N-phenylhydrazine-1-carbothioamide]
calcein fluorescence upon addition of chelator [10]: failed to fully restore calcein emission | cytoprotection against paraquat-induced cell death (ARPE-19 cells [5]): ~ 40%

COc1ccc(/C=N/NC(=O)c2ccncc2)c(O)c1 [(m-OMe)SIH]
solubility [12]: ≤ 50 µM

CC1(C)OB(c2ccccc2/C=N/NC(=S)Nc2ccccc2)OC1(C)C [BSPTH, (E)-N-phenyl-2-(2-(4,4,5,5-tetramethyl-1,3,2-dioxaborolan-2-yl)benzylidene)hydrazine-1-carbothioamide]
cytoprotection from peroxide damage (ARPE-19 cells [3]; [13]): modest cellular protection | cytoprotection against paraquat damage (ARPE-19 cells [5]): lack of cytoprotection

COc1ccc(/C=N/NC(=O)c2cccnc2)c(B2OC(C)(C)C(C)(C)O2)c1 [(m-OMe)BSNH, (E)-N’-(4-methoxy-2-(4,4,5,5-tetramethyl-1,3,2-dioxaborolan-2-yl)benzylidene)nicotinohydrazide]
solubility [12]: ≥ 300 µM

C/C(=N\NC(=O)c1ccncc1)c1ccccc1O [HAPI, (E)-N’-(1-(2-hydroxyphenyl)ethylidene)isonicotinohydrazide, reference compound]
cytoprotection against paraquat-induced cell death (ARPE-19 cells [5]): ~ 40%

CC1(C)OB(c2cc3c(cc2/C=N/NC(=O)c2ccncc2)OCO3)OC1(C)C [(MD)BSIH, (E)-N’-((6-(4,4,5,5-tetramethyl-1,3,2-dioxaborolan-2-yl)benzo[d][1,3]dioxol-5-yl)methylene)isonicotinohydrazide]
increase in chelator released compared to BSIH ([10]; after H2O2 activation): 50% | hydrolysis fragments in the equilibrated solution ([1]; 200 μM in D2O, 2% DMSO-d6): 20% | hydrolysis equilibrium constant K, fold lower than parent BSIH [2]: ~ 2 fold | hydrolysis equilibrium constant K [2]: (8.0 ± 0.6) × 10^−6 M | fold improved hydrolytic stability compared to BSIH [2]: 1.9 fold | cytotoxicity [4]: non-toxic | concentration effective for cytoprotection (ARPE-19 cells [3]; [13]): 25 µM | cytoprotection against paraquat damage (ARPE-19 cells [5]): dose-dependent recovery of cell viability
